# Shown are actives, neighbours in structure and some others; about 5.9% of the full set was active somewhere.
# T cruzi growth-1 – T. cruzi proliferation inhibition. T. cruzi beta-gal in NIH3T3, GalScreen luminescence, 90 h. inhibition, % at 8.34 µM. 77,000 compounds, 5.9% hits. AID 624255;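 active = mean inhibition above about 93%, with at least 55% of replicates each passing it, limit read from the data, passing the limit was not always enough; inconclusive = only one of those two conditions holds; inactive = neither condition holds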
# IDH1 mut inh – IDH1 R132H (human) inhibition. O75874. IDH1 R132H reductase, diaphorase/resazurin fluorescence, 60 min. inhibition, % at 10 µM. 70,000 compounds, 0.18% hits. AID 624101; in the data active = inhibition above about 34%; inconclusive = no clear call, values can overlap the other calls; inactive = below about 11%;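 also: 0% = DMSO and 100% = no enzyme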
# Pf Dd2 inh – P. falciparum Dd2 growth inhibition | SYBR Green, 72 h; hits give low values | activity change, % at 10 µM | 94,000 compounds, 2.3% hits | AID 1159554; in the data active = activity change below about -80%; inconclusive = no clear call, values can overlap the other calls
# GASC1 inh – inhibitors of human demethylase GASC-1 KDM4C; Q9H3R0; GST-KDM4C 2-372, H3K9me3 peptide, LANCE TR-FRET; inhibition, % at 12.5 µM; 96,000 compounds, 0.15% hits; AID 720574;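 active = mean replicate inhibition above about 25%, with at least 55% of replicates also reaching it, limit read from the data, passing the limit was not always enough; inconclusive = only one of those two conditions met; inactive = neither condition met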
# Target sequence (Q9H3R0 2-372 limits assumed): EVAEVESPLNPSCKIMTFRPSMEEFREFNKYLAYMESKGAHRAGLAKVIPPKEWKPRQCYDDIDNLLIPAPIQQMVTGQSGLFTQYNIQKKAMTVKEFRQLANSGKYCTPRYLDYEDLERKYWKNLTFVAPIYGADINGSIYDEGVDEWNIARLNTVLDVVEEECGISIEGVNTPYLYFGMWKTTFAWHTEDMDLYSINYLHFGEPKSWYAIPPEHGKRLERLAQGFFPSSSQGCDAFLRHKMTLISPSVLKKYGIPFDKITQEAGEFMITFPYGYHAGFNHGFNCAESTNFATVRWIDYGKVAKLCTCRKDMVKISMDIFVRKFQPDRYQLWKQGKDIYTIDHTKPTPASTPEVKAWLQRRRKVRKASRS
#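 System – N-terminal GST-fused human GASC-1 (KDM4C) fragment, residues 2-372 · Input – enzyme final amount 10 nM · Technique – LANCE TR-FRET, Eu antibody, ULight-streptavidin, EDTA, ex 340 nm, em 618/671 nm · Medium – HEPES buffer, pH 7.5, plus ascorbate · Incubation – enzyme reaction 30 min, then detection 60 min, both room temperature · Reagent – H3K9me3 peptide with Fe(II)/2OG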
# T cruzi growth-2 – inhibitors of T. cruzi proliferation; shares compounds with T cruzi growth-1; T. cruzi beta-gal in NIH3T3, GalScreen luminescence, 90 h; inhibition, % at 8.35 µM; 5,600 compounds, 72% hits; AID 651739;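 active = mean replicate inhibition above about 95% and at least 55% of replicates individually reaching it, limit read from the data; inconclusive = only one of the two criteria is met; inactive = neither criterion is met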
# T cruzi growth-3 – inhibitors of T. cruzi proliferation. shares compounds with T cruzi growth-1. T. cruzi beta-gal in NIH3T3, GalScreen luminescence, 90 h. inhibition, % at 2.09 µM. 5,600 compounds, 21% hits. AID 651740;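 active = mean inhibition above about 95%, with at least 55% of replicates also reaching it, limit read from the data; inconclusive = meets just one of the two conditions; inactive = meets neither condition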;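 also: plate controls were neutral control median for no effect and positive control median for full effect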
# 3T3 cytotox – cytotoxicity in mouse NIH/3T3 fibroblasts; shares compounds with T cruzi growth-1; NIH/3T3 viability, CellTiter-Glo ATP luminescence, 90 h; cytotoxicity (signal decrease), % at 8.35 µM; 5,600 compounds, 14% hits; AID 651742;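 active = mean signal decrease across replicates above about 35% based on untreated-well scatter, with enough replicates individually passing, limit read from the data; inconclusive = no rule stated though some were filed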;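 also: 0% = median of neutral control wells and 100% = median of positive control wells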
# 3T3 cytotox 2 – kills mouse NIH/3T3 fibroblasts. shares compounds with T cruzi growth-1. NIH/3T3 viability, CellTiter-Glo ATP luminescence, 90 h. inhibition, % at 24.9 µM. 5,600 compounds, 56% hits;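 active = mean loss of cell viability signal at or above a set limit, and enough replicates individually reaching it; inconclusive = meets only the mean limit or only the replicate share; inactive = meets neither condition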;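 also: 0% = median of neutral control wells and 100% = median of positive control wells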
# Numbers without * were called inactive; ? = inconclusive; · = no result given; + = active, no number; ! = repeats disagree.
SMILES,T cruzi growth-1,IDH1 mut inh,Pf Dd2 inh,GASC1 inh,T cruzi growth-2,T cruzi growth-3,3T3 cytotox,3T3 cytotox 2
CC(C)NC(=O)N1[C@H](C#N)[C@@H](c2ccc(C#CC3CC3)cc2)[C@@H]1CO,?,·,-32,1,109*,82,9,7
CCN1CCOC(CC(=O)Nc2cc(OC)cc(OC)c2)C1=O (stereo not drawn),·,0,·,·,·,·,·,·
CNC[C@H]1Oc2cc(C#Cc3ccccn3)ccc2S(=O)(=O)N([C@@H](C)CO)C[C@@H]1C,101*,11,-41,-1,111*,93,4,4
OC[C@@H]1Nc2ccc(-c3ccccc3)cc2[C@H]2[C@@H]1CCN2Cc1ccc(F)cc1,105*,·,-61,0,104*,111*,12,103*
COc1c(O)ccc2c1C(=O)c1c(O)cc(C)cc1C2[C@@H]1O[C@H](CO)[C@@H](O)[C@H](O)[C@H]1O (stereo partly drawn),·,-1,·,·,·,·,·,·
Cc1ccc(S(=O)(=O)N(C)C[C@@H]2OCCCC[C@@H](C)Oc3ccc(NS(=O)(=O)c4ccc(F)cc4)cc3C(=O)N([C@@H](C)CO)C[C@@H]2C)cc1,102*,0,-76,1,105*,90,-27,12
CCN(CC)CCSc1nnc2c3cc(C)ccc3n(C)c2n1,·,0,·,·,·,·,·,·
CC=Cc1ccc2n(c1=O)C[C@H]1[C@H](CO)[C@@H](C(=O)NCC(F)(F)F)N(C(=O)c3cccnc3)[C@@H]21 (mixture of isomers),+,·,·,-1,87,24,13,4
O=C(/C=C/c1ccc(OCCCCc2ccccc2)cc1)NO,·,0,·,·,·,·,·,·
C[C@@H]1CCCCO[C@@H](CN(C)C(=O)Nc2cccc3ccccc23)[C@H](C)CN([C@H](C)CO)C(=O)c2cc(N(C)C)ccc2O1,102*,0,-36,2,97*,73,-35,0
O=C(Nc1ccccc1)N1CCCCN2[C@H](CO)[C@H](c3ccc(-c4ccccc4)cc3)[C@H]2C1,103*,·,-35,-1,101*,64,56*,104*
COc1ccc(OCC(=O)Nc2cc(OC)ccc2NC(=O)c2ccco2)cc1,·,-1,·,·,·,·,·,·
CCCC#Cc1ccc([C@H]2[C@H](C#N)N(C(=O)C3CCC3)[C@H]2CO)cc1,87,·,-32,-2,·,·,·,·
N#C[C@H]1[C@H](c2ccc(C3=CCCC3)cc2)[C@H](CO)N1C(=O)C1CCC1,?,·,16,1,96*,24,-6,18
COc1cccc(-c2ccc3c(c2)O[C@@H](CN(C)C(=O)C2CC2)[C@H](C)CN([C@@H](C)CO)S3(=O)=O)c1,72,·,-54,-2,·,·,·,·
COc1ccc(CN(C)C[C@@H]2OCCCC[C@@H](C)Oc3ccc(NS(=O)(=O)c4ccc(Cl)cc4)cc3C(=O)N([C@H](C)CO)C[C@H]2C)cc1,?,0,-56,-1,105*,84,27,103*
C[C@H](CO)N1C[C@H](C)[C@@H](CN(C)Cc2ccccn2)Oc2cc(C#CCN(C)C)ccc2S1(=O)=O,?,-1,-28,1,·,·,·,·
COC(=O)c1cc(OC)c(OC)cc1NC(=O)COc1ccc(Cl)cc1Br,·,0,·,·,·,·,·,·
COCC#Cc1ccc([C@@H]2[C@H]3CN(Cc4cncnc4)CCCCN3[C@H]2CO)cc1,68,·,-21,1,·,·,·,·
C[C@H]1CCCCO[C@H](CN(C)S(=O)(=O)c2ccc(F)cc2)[C@@H](C)CN([C@@H](C)CO)C(=O)c2cc(NS(=O)(=O)c3ccc(Cl)cc3)ccc2O1,99*,-1,-67,-1,98*,94,2,-9
C=CCOc1ccccc1/C=N/NC(=O)CCCCCCC(=O)OC,·,-1,·,·,·,·,·,·
Cc1cc(Cl)ccc1N(CC(=O)Nc1cc(Cl)cc(Cl)c1)S(C)(=O)=O,·,1,·,·,·,·,·,·

# Bioassay records as filed in PubChem.
